Test results published in ChEMBL document CHEMBL5661979, “Pharmacological inhibition of BMK1 suppresses tumor growth through promyelocytic leukemia protein” (Cancer Cell, 2010).
pIC50: −log10 of the molar value.

Legend:
[1] = AUCinfinity in Sprague-Dawley rat at 1 mg/kg, iv measured up to 8 hrs by LC-MS/MS analysis; type: ADME, organism-based; settings: in vivo
Summary of the method: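 Sprague-Dawley rats given one intravenous dose or one oral dose of 2 mg/kg. Plasma drug concentrations were followed over time, with samples taken out to 8 hr after dosing. PK parameters (clearance, volume of distribution, half-life, oral bioavailability, Cmax) were calculated from these concentration–time data.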

[2] = molecular target: Tyrosine-protein kinase CSK (Homo sapiens, UniProt P41240); test: Inhibition of CSK in human HeLa cells lysate pre incubated for 15 mins followed by ATP acyl phosphate probe addition and measured after 10 mins by LC-MS/MS analysis; type: subcellular
Tyrosine-protein kinase CSK, sequence (P41240 whole entry): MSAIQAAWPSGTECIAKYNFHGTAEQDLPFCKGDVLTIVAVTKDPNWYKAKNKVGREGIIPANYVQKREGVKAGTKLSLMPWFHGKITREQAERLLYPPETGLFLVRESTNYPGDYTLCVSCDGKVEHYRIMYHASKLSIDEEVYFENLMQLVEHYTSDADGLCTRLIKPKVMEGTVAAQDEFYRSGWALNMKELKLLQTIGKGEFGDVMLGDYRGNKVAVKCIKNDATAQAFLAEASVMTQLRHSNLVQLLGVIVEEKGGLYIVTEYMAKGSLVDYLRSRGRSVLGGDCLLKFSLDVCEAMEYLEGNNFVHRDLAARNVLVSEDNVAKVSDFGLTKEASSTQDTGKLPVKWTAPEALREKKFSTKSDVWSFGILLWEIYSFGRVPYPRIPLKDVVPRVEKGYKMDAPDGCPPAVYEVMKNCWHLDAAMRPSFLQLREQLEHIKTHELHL

[3] = Inhibition of NEK6/7 in human HeLa cells lysate at 2 uM pre incubated for 15 mins followed by ATP acyl phosphate probe addition and measured after 10 mins by LC-MS/MS analysis relative to control; settings: 25 min, condition cancer
[4] = molecular target: c-Jun N-terminal kinase, JNK (Homo sapiens, UniProt P45983+P53779+P45984); test: Inhibition of JNK1/JNK2/JNK3 in human HeLa cells lysate pre incubated for 15 mins followed by ATP acyl phosphate probe addition and measured after 10 mins by LC-MS/MS analysis; type: subcellular
[5] = molecular target: Tyrosine-protein kinase ABL (Homo sapiens, UniProt P00519+P42684); test: Inhibition of ABL1/2 in human HeLa cells lysate at 50 uM pre incubated for 15 mins followed by ATP acyl phosphate probe addition and measured after 10 mins by LC-MS/MS analysis relative to control; type: subcellular; settings: time 25.0 min
Tyrosine-protein kinase ABL, sequence (P00519 whole entry, looked up, the tested form may be a part): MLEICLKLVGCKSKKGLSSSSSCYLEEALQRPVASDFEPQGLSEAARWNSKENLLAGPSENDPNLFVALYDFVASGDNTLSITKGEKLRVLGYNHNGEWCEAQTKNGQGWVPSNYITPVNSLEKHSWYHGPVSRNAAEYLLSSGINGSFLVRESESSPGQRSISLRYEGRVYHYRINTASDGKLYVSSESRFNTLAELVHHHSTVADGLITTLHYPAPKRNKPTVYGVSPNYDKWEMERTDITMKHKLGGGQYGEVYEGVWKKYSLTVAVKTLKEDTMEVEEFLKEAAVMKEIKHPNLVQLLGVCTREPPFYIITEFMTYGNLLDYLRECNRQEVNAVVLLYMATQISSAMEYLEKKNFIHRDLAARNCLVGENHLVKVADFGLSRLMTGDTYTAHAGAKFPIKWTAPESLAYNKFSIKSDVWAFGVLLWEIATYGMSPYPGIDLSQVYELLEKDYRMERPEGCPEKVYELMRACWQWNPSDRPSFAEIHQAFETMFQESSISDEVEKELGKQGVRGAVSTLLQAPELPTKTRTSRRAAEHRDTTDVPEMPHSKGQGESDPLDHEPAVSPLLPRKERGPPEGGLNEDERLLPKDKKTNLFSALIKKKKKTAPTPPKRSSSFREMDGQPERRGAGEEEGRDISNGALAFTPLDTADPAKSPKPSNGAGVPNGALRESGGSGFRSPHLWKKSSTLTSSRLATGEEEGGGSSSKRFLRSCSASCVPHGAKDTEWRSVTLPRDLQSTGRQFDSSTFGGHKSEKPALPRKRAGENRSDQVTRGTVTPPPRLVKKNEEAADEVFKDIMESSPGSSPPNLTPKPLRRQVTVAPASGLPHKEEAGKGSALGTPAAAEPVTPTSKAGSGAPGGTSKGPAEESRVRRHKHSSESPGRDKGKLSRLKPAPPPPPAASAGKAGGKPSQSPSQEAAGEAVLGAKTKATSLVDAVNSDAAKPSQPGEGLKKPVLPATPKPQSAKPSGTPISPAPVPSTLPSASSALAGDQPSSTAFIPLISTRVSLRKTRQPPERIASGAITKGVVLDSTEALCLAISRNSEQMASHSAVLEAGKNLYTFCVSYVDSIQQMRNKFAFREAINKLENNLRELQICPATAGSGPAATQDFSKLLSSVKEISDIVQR
Tyrosine-protein kinase ABL, sequence (P42684 whole entry, looked up, the tested form may be a part): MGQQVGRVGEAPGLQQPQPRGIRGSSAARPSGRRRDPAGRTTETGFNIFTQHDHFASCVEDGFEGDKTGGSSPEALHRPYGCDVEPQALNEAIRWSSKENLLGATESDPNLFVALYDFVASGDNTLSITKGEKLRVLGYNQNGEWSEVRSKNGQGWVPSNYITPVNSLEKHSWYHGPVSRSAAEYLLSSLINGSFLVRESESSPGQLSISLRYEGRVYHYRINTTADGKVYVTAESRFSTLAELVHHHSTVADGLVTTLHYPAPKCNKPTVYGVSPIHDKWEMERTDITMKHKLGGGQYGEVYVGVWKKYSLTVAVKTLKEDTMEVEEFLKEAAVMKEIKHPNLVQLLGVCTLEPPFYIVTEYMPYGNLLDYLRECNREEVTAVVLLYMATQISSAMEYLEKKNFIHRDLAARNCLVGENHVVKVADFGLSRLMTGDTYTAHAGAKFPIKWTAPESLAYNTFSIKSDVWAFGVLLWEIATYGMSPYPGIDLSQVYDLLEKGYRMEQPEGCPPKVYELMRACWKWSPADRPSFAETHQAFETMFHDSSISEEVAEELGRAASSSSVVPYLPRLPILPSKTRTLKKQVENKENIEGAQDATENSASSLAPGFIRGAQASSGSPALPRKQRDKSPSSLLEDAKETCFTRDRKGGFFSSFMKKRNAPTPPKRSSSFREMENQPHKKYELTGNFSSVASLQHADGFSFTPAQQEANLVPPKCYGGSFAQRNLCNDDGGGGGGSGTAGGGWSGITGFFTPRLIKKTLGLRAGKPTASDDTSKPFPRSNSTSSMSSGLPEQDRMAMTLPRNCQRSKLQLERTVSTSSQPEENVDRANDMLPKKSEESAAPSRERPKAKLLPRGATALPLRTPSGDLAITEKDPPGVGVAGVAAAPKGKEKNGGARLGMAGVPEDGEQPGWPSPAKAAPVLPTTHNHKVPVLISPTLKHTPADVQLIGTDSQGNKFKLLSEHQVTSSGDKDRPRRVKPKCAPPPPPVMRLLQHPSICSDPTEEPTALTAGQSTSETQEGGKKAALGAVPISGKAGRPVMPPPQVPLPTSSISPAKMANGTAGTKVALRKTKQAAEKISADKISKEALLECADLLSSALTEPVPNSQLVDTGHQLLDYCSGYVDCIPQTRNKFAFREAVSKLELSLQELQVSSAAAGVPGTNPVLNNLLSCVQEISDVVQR
Summary of the method: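 HeLa cell lysates (5 mg/mL total protein) were preincubated with inhibitor at 0, 0.8, 2, 10 or 50 μM for 15 min. ATP or ADP acylphosphate probe was then added (5 μM final) for 10 min, and reactions were stopped with urea. Up to four fragment ions per kinase probe-peptide were quantified by targeted MS. % inhibition was taken relative to untreated lysate. Run in duplicate.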

[6] = molecular target: T1, Interleukin-1 receptor-associated kinase 4 (Homo sapiens) (UniProt Q9NWZ3); test: Inhibition of IRAK4 in human HeLa cells lysate at 2 uM pre incubated for 15 mins followed by ADP acyl phosphate probe addition and measured after 10 mins by LC-MS/MS analysis relative to control; type: subcellular; settings: time 25.0 min
T1 sequence (whole entry): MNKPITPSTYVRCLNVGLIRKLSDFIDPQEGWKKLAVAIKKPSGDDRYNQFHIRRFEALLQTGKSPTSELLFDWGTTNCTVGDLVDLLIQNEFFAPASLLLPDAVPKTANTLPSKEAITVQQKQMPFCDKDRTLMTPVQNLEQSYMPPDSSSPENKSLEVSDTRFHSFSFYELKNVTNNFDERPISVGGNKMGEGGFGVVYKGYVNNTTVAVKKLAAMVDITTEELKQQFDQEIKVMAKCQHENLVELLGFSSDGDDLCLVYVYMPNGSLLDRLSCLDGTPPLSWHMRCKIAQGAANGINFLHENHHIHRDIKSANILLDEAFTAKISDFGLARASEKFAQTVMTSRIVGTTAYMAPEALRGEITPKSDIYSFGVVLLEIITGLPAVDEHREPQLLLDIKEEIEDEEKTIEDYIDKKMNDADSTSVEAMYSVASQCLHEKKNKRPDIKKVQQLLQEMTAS

[7] = molecular target: ALK tyrosine kinase receptor (Homo sapiens) (UniProt Q9UM73); test: Inhibition of ALK (unknown origin) assessed as remaining activity at 10 uM by ATP-competition binding assay relative to control
[8] = molecular target: Serine/threonine-protein kinase greatwall (Homo sapiens) (UniProt Q96GX5); test: Inhibition of MASTL in human HeLa cells lysate at 2 uM pre incubated for 15 mins followed by ATP acyl phosphate probe addition and measured after 10 mins by LC-MS/MS analysis relative to control; type: subcellular; settings: time 25.0 min
Serine/threonine-protein kinase greatwall (Homo sapiens), sequence (Q96GX5 whole entry): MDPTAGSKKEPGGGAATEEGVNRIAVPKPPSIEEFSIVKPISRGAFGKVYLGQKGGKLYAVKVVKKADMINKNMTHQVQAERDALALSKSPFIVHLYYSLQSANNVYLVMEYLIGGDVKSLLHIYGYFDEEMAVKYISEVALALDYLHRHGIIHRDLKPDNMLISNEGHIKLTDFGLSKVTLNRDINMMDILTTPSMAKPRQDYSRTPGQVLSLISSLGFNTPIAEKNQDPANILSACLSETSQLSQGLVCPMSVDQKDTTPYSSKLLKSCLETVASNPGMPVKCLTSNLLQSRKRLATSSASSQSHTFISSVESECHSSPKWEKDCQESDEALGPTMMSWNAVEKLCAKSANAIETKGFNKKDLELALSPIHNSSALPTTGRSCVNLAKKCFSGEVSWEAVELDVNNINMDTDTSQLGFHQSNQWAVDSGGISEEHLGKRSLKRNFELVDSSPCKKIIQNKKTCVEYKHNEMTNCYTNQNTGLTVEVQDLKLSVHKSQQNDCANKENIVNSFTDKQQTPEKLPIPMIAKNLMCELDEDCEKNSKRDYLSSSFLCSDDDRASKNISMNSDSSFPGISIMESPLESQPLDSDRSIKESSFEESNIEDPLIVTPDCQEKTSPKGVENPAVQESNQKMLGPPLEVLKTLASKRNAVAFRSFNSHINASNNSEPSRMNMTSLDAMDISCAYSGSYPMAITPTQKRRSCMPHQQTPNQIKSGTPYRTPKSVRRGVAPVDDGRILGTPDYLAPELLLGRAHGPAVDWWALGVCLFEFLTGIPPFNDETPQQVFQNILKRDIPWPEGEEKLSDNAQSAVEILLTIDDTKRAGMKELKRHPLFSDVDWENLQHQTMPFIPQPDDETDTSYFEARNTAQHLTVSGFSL

Aurora kinase A = Aurora kinase A (Homo sapiens, UniProt O14965); test: Inhibition of AURA in human HeLa cells lysate pre incubated for 15 mins followed by ATP acyl phosphate probe addition and measured after 10 mins by LC-MS/MS analysis; type: subcellular
Aurora kinase A, sequence (O14965 whole entry, the tested form may be a part): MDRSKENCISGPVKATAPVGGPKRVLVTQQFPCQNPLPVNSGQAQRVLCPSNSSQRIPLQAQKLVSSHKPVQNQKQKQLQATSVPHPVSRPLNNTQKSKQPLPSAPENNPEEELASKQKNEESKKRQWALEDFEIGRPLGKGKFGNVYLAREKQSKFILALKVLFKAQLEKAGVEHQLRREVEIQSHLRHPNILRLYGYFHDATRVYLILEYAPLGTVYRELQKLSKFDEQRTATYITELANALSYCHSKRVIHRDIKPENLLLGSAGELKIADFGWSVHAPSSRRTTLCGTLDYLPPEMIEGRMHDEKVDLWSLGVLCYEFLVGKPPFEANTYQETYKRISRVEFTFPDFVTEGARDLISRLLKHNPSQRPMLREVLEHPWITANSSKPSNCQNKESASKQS
Summary of the method: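 KiNativ-type profiling in HeLa lysate (5 mg/mL total protein). Lysate preincubated 15 min with inhibitor at 50, 10, 2, 0.8 or 0 μM, then ATP or ADP acylphosphate probe added (5 μM final) for 10 min. Reaction stopped with urea and analysed by targeted MS, using up to four fragment ions per kinase peptide-probe conjugate. % inhibition calculated against untreated lysate. Duplicate reactions.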

[9] = Inhibition of MSK1/2 domain 1 in human HeLa cells lysate at 50 uM pre incubated for 15 mins followed by ATP acyl phosphate probe addition and measured after 10 mins by LC-MS/MS analysis relative to control; settings: 25 min, condition cancer
[10] = molecular target: DNA-dependent protein kinase catalytic subunit (Homo sapiens, UniProt P78527); test: Inhibition of PRKDC in human HeLa cells lysate pre incubated for 15 mins followed by ADP acyl phosphate probe addition and measured after 10 mins by LC-MS/MS analysis; type: subcellular
[11] = molecular target: T2, Mitogen-activated protein kinase kinase kinase kinase 2 (Homo sapiens) (UniProt Q12851); test: Inhibition of GCK in human HeLa cells lysate at 2 uM pre incubated for 15 mins followed by ADP acyl phosphate probe addition and measured after 10 mins by LC-MS/MS analysis relative to control; type: subcellular; settings: time 25.0 min
T2 sequence (whole entry): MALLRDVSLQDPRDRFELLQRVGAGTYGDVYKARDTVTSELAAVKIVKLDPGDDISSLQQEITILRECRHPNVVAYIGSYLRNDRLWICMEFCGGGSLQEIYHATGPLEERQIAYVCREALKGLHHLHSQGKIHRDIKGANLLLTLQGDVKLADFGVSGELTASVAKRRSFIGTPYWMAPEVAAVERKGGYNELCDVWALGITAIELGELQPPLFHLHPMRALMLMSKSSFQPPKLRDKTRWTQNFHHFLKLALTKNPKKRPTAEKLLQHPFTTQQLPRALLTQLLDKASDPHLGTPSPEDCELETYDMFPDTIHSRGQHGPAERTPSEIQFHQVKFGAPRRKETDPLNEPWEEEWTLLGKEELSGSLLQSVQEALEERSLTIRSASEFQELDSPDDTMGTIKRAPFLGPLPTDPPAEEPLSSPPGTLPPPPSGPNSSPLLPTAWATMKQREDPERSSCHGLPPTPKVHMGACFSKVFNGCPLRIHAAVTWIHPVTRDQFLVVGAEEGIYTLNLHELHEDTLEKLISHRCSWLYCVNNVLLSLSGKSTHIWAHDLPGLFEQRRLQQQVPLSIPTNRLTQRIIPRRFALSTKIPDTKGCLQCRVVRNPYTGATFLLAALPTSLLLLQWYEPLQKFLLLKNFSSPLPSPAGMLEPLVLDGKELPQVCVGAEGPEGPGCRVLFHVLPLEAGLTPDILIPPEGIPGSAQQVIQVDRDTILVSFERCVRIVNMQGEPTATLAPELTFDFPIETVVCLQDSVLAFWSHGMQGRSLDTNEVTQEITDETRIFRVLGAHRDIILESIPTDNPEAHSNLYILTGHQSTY

In the case of `CCOc1cc(N2CCC(O)CC2)ccc1Nc1ncc2c(n1)N(C)c1ccccc1C(=O)N2C`, the AUC(0-inf) [1] was 1.39 µM·h, the pIC50 [2] was less than 4.30 and the inhibition at 2 µM [3] was -4.1%. It also gave an IC50 [4] greater than 50 µM, an inhibition [5] of 4.9% and an inhibition [6] of 12.7%. The Activity [7] was 29%, the inhibition [8] was 8.1% and the pIC50 (Aurora kinase A) was less than 4.30. For the same compound, the inhibition at 50 µM [9] was -21.5%, the pIC50 [10] was less than 4.30 and the inhibition [11] was 22.6%.
